From ChEMBL document CHEMBL1138699, “Design, synthesis, and biological evaluation of the first selective nonpeptide AT2 receptor agonist” (J Med Chem, 2004)
Values belong to the molecule of their own block, whether it stands above or below them.

Experiments:
[1] = biological target: T1, Angiotensin II receptor (AT-1) type-1 (Rattus norvegicus, UniProt P29089+P25095); assay: Displacement of [125I]-Ang II from rat liver membrane angiotensin II type 1 (AT1) receptor
T1 sequence (P29089 whole entry): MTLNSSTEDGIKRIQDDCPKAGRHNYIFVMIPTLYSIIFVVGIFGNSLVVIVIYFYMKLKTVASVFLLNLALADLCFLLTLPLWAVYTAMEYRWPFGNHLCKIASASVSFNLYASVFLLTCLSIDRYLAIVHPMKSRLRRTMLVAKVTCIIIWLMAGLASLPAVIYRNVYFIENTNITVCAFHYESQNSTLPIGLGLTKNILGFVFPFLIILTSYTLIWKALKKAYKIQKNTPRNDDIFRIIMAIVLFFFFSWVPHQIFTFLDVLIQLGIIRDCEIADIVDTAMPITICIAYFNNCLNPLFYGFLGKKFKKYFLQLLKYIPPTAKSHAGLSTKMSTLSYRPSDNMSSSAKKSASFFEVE
T1 sequence (P25095 whole entry): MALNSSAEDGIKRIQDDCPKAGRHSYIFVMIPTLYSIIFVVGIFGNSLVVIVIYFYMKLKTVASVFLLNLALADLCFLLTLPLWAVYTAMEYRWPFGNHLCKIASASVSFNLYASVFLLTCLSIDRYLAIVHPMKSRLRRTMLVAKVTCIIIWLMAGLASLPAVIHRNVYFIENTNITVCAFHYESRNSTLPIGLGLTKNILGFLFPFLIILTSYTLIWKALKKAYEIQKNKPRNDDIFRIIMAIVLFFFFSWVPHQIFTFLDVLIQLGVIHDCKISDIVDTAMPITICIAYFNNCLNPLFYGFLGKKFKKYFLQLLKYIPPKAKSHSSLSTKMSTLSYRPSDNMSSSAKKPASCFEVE

[2] = biological target: Type-2 angiotensin II receptor (Sus scrofa); assay: Displacement of [125I]-Ang II from pig uterus membrane angiotensin II type 2 (AT2) receptor
[3] = biological target: Mitogen-activated protein kinase 3 (Homo sapiens) (UniProt P27361); assay: Concentration required to abolish MAPK activity in mouse neuroblastoma and rat glioma hybrid NG 108-15 cells; format: functional, cell-based
Rattus norvegicus [4] = species on record: Rattus norvegicus; assay: Compound was tested for its ability to rise duodenal alkaline secretion in rats was determined; format: functional
Summary of the method: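 Anaesthetized (pentobarbital ip 60 mg/kg, then 30 mg kg-1 h-1) nonfasted male Sprague-Dawley rats at 38 °C. Isolated duodenal segment with bile duct diverted, perfused with recirculating isotonic saline. HCO3- output pH-stat titrated to pH 7.4 with 0.02 M HCl. Intravenous infusion; net change is the 30-45 min value minus the last 15 min basal. Mean ± SEM, n = 5; ANOVA with Bonferroni.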

Rattus norvegicus [5] = assay: Concentration of compound required to stimulate secretion of duodenal alkaline secretion in rats when administered intralbuminally was determined; format: functional
Summary of the method: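 Same anaesthetized Sprague-Dawley duodenal pH-stat preparation (saline perfusate titrated to pH 7.4 with 0.02 M HCl). Here the agonist went into the intraluminal perfusate at 100 µM, with PD 123,319 at 150 µM intraluminally for antagonism. Net change over basal at 30-45 min; n = 5.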

NG108-15 [6] = assay: Concentration of compound required to induce cell death of mouse neuroblastoma and rat glioma hybrid NG 108-15 cells was determined; format: functional
Summary of the method: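 NG108-15 neuroblastoma × glioma hybrid cells (passage 7-30) were grown in DMEM with 10% FBS, HAT supplement and gentamycin at 37 °C under 7% CO2. They were treated 24 h after plating, with compound added daily, at 1 pM to 1 µM for 3 days. Cell death was judged by phase-contrast microscopy and micrographs.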

[7] = Half life after oral administration in rat was determined; format: ADME, organism-based; settings: in vivo
Summary of the method: (§1)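 Male Sprague-Dawley rats (ca. 6-7 weeks), triplicate groups; oral gavage at 30, 100 and 300 µg/kg and single iv tail-vein bolus at 30 µg/kg. Tail-vein blood at 30 min and 1, 2, 4, 6, 8, 24 h, heparinized plasma, acetonitrile precipitation, LC-MS/MS (positive-ion SRM 476.3→293.2). Bioavailability from AUC0-8h rather than AUC0-∞.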

[8] = Bioavailability after oral administration in rat was determined; range is 20-30; format: ADME, organism-based; settings: in vivo, read-out: Bioavailabiility; summary of the method: as §1
NG108-15 [9] = assay: Concentration of compound required to induce neurite outgrowth in mouse neuroblastoma and rat glioma hybrid NG 108-15 cells was determined; format: functional
Summary of the method: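 NG108-15 cells (passage 7-30) in DMEM/10% FBS/HAT at 37 °C, 7% CO2, plated at 3 × 10^4 cells per 35 mm dish. First stimulation 24 h after plating, agonist given daily over 1 pM-1 µM for 3 days. Phase-contrast scoring: a neurite longer than the cell body counts as positive. At least 140 cells, three independent experiments.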

Sequence of Mitogen-activated protein kinase 3 (Homo sapiens) (P27361 whole entry): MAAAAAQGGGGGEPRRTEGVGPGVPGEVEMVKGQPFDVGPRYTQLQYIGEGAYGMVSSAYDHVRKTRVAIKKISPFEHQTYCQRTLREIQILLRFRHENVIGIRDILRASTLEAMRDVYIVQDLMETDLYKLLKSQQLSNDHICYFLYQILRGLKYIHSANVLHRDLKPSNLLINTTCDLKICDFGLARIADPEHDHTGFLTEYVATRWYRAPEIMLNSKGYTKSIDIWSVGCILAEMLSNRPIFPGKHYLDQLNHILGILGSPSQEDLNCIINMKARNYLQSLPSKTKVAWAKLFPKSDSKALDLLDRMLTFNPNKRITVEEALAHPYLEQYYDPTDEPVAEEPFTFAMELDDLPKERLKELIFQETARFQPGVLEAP

Structure (SMILES): CCCCOC(=O)NS(=O)(=O)c1sc(CC(C)C)cc1Cc1ccc(-n2ccnc2)cc1
Ki [1]: > 10000 nM

Structure (SMILES): CCCCOC(=O)NS(=O)(=O)c1ccc(Cc2cccc(OC)c2)cc1-c1ccc(Cn2c(CC)nc3c(C)cc(C)nc32)cc1
IC50 [2]: 101 nM
IC50 [1]: 1.4 nM

Structure (SMILES): COc1cccc(-c2cc(=O)c3ccccc3o2)c1N
Activity [3]: 10 µM

Structure (SMILES): CCCCOC(=O)NS(=O)(=O)c1sc(CC(C)C)cc1Cc1ccc(C#N)cc1
Ki [1]: > 10000 nM

Structure (SMILES): Cc1cc(Cn2cnc3c2C[C@@H](C(=O)O)N(C(=O)C(c2ccccc2)c2ccccc2)C3)ccc1N(C)C.O=C(O)C(F)(F)F.O=C(O)C(F)(F)F
Activity (Rattus norvegicus [4]): 0.3 mg/h/kg
IC50 [1]: > 10000 nM
Activity (Rattus norvegicus [5]): 150 µM

Structure (SMILES): CCCCOC(=O)NS(=O)(=O)c1sc(CC(C)C)cc1-c1ccc(Cn2ccnc2)cc1 [BULOXIBUTID]
Activity (NG108-15 [6]): 1 µM
half-life [7]: 4 h
Activity (Rattus norvegicus [4]): 0.03 mg/h/kg
Ki [1]: > 10000 nM
bioavailability [8]: < 30%
Activity (NG108-15 [9]): > 0.1 nM
Activity (Rattus norvegicus [5]): 100 µM

More lines, now with the values ahead:

Ki [1]: 500 nM
Structure (SMILES): CCCCOC(=O)NS(=O)(=O)c1sc(CC(C)C)cc1-c1ccc(Cn2cnc3ccccc32)cc1

Ki [1]: > 10000 nM
Structure (SMILES): CCCCOC(=O)NS(=O)(=O)c1sc(CC(C)C)cc1-c1ccc(Cn2cnc3cccnc32)cc1

Ki [1]: > 10000 nM
Structure (SMILES): CCCCOC(=O)NS(=O)(=O)c1sc(CC(C)C)cc1-c1ccc(C#N)cc1

Ki [1]: 100 nM
Structure (SMILES): CCCCOC(=O)NS(=O)(=O)c1sc(CC(C)C)cc1-c1ccc(CC#N)cc1

Ki [1]: > 10000 nM
Structure (SMILES): CCCCOC(=O)NS(=O)(=O)c1sc(CC(C)C)cc1-c1ccc(Cn2c(CC)nc3ccccc32)cc1

IC50 [1]: 1.1 nM
Ki [1]: 3.9 nM
Structure (SMILES): CCCCOC(=O)NS(=O)(=O)c1sc(CC(C)C)cc1-c1ccc(Cn2c(CC)nc3c(C)cc(C)nc32)cc1

Ki [1]: > 10000 nM
Structure (SMILES): CCCCOC(=O)NS(=O)(=O)c1sc(CC(C)C)cc1-c1ccc(Cn2ccnc2C)cc1
